Shown is part of a subset that was picked to be rich in hits.
CHOP UPR activ – activators of apoptotic arm of unfolded protein response (CHOP). CHO-CHOP luciferase reporter, UPR activation, luminescence; percent of tunicamycin response over DMSO baseline. activation, % at 10 µM. 330,000 tested, 0.34% active. AID 449763;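 active = at 10 µM dose, activation of 40% or more, normalized to positive control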
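assay system = CHO CHOP reporter cells | amount = 500 CHO-CHOP cells per well | buffer or medium = F12 with 10% FBS | incubation = 16-18 h cell attachment, then 6 h compound exposure, 37 °C | detection = luminescence read with Steady-Glo | read-out = percent activation relative to tunicamycin control | controls = tunicamycin high control, DMSO low control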
CHOP inh – CHOP inhibition in unfolded protein response | CHO-K1 CHOP-promoter luciferase, tunicamycin-induced, 15-18 h | inhibition, % at 10 µM | 220,000 tested, 3.8% active;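 active = compounds that reduced the stress-induced luciferase reporter signal by more than about 70% of percent inhibition, limit read from the data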
UCH37 inh – blocks the human deubiquitinase UCH37; purified proteasome/UCH37, Ub-AMC cleavage fluorescence; inhibition, % (concentration not given with the values); 330,000 tested, 0.33% active; AID 588478;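 active = mean inhibition over replicate wells above about 20%, limit read from the data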
Target sequence (Q9Y5K5 whole entry, looked up): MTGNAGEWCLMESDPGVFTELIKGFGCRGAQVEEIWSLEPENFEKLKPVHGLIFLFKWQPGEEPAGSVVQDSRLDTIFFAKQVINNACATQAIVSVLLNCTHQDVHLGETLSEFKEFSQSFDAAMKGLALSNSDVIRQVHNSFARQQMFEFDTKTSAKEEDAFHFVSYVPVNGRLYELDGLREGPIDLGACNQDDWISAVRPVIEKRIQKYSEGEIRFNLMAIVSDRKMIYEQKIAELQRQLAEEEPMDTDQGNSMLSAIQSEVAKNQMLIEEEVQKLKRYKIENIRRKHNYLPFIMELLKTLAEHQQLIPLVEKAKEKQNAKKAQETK
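Schedule: 30 min plus 25 min, room temperature / Material: human UCH37 within purified proteasomes / Technique: AMC fluorescence intensity at 355/460 nm / Buffer or medium: pH 7.4 Tris-HCl (50 mM) with ovalbumin, ATP-MgCl2, DTT / Controls: wells without proteasome as full block, compound-free enzyme plus substrate as uninhibited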
CTSL1 counter – cathepsin L1 inhibition, PFM18AAP counter-screen; recombinant F. hepatica cathepsin L1, Z-Leu-Arg-MCA fluorescence; 300,000 tested, 0.49% active; inhibition, % at 5.96 µM;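 active = inhibition above the mean of all tested compounds plus 3 SD, set per screening campaign, cut at about 17% in these data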
XBP1 UPR activ – adaptive UPR (XBP1) activation. CHO-XBP1 luciferase reporter, IRE1-XBP1 UPR activation, luminescence; percent of tunicamycin response, DMSO as zero. activation, % at 20 µM. 330,000 tested, 0.33% active;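 active = versus positive control, 20 µM dose yields 30% or more activation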
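Signal: luciferase luminescence; Assay system: CHO-XBP1 luciferase reporter cells; Amount: one thousand reporter cells per well; Dosing: 20 µM single concentration, DMSO 1%; Benchmarks: high control tunicamycin 10 µg/mL final, low control DMSO vehicle only; Schedule: 6 h compound exposure at 37 °C, 5% CO2; Evaluation: percent activation relative to tunicamycin reference.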
Numbers stand for hits; n = inactive; x = no result given.

SMILES	CHOP UPR activ	CHOP inh	UCH37 inh	CTSL1 counter	XBP1 UPR activ
Cc1cc(C)nc(N2CCC(C(=O)Nc3ccc4c(c3)CCC4)CC2)n1	n	82.3	n	n	n
O=C(CN1C(=O)COc2ccc(Cl)cc21)Nc1ccc2c(c1)OCCO2	n	n	n	n	n
O=C(CSc1nnnn1-c1ccccc1)Nc1ccc(Cl)cc1	n	88	n	n	n
Cc1cccc(NC(=O)CN2C(=O)S/C(=C\C(=O)Nc3ccc(Cl)cc3)C2=O)c1	n	n	n	n	n
O=[N+]([O-])c1ccc(-n2nnnc2-c2ccccc2)c([N+](=O)[O-])c1	x	n	n	20	x
CC(C)(C)OC1NS(=O)(=O)OCC1NCOC(Cl)(Cl)Cl (stereo not drawn)	n	x	n	17	n
O=C(c1cnn2c(C(F)(F)F)cc(-c3cccs3)nc12)N1CCN(Cc2ccccc2)CC1	n	70	n	n	n
O=c1ccc2cc(S(=O)(=O)N3CCN(c4cc(Cl)ccc4Cl)CC3)ccc2o1	n	70	n	n	n
CCCCN(CCCC)C1=Nc2ccccc2N/C1=C(/C#N)C(=O)OCC	n	72	n	n	n
COc1cc(OC)cc(C(=O)NCc2cccnc2)c1	n	n	n	19	n
COc1ccc(N2C(=O)[C@@H]3[C@H](C2=O)[C@H]2c4ccccc4C=CN2[C@@H]3C(=O)Nc2ccccc2)cc1	n	n	30	n	n
CSc1ccc(C2C(C#N)=C(N)Oc3c2ccc(=O)c2c(C)oc(C)c32)cc1 (stereo not drawn)	n	83	n	n	n
CC(C)Oc1ccccc1C=NNC(=O)c1ccccc1Cl	x	x	n	x	x
O=C(Nc1ccc2ccccc2n1)Nc1ccccc1F	n	x	n	n	n
CCS(=O)(=O)c1nn2c(N)c(/C=C3/C=CC(=O)C(OC)=C3)c(=O)nc2s1	n	n	22	n	n
O=c1[nH]c2ccccc2n1CCC1CCCCC1	n	86.4	n	n	n
CCOc1cc(C=NNC(=O)Cn2nc([N+](=O)[O-])cc2C)ccc1OCc1cccc2ccccc12	x	x	n	x	x
CC(NC(=O)/C(C#N)=C/c1ccco1)c1ccccc1 (stereo not drawn)	n	n	n	36	n
Cc1cccc(-c2noc(CCC(=O)NCCc3ccccc3)n2)c1	n	x	n	n	n
Nc1cccc(Nc2ccccc2)c1	n	n	n	n	n
O=C1c2cccc3cccc(c23)C(=O)N1N=Cc1ccc(O)cc1O	x	x	n	x	x
Cc1ccccc1CSCCNC(=O)COc1ccc(Cl)cc1	n	75.3	n	n	n
Cc1ccc(/C=C2/NC(=O)N(Cc3ccc(Br)cc3)C2=O)o1	n	105	n	n	n
CCN(Cc1ccccc1)C(=O)CCc1nc(-c2ccc(C)cc2)no1	n	70.5	n	n	n
Cc1ccc(N2CCN(N=CC3=C(N4CCOCC4)/C(=C\c4ccccc4)CC3)CC2)cc1	x	x	n	x	x
SMILES	CHOP UPR activ	CHOP inh	UCH37 inh	CTSL1 counter	XBP1 UPR activ
Cc1ccccc1-n1c(C)cc(C=NNC(=O)c2ccc(CN3CCOCC3)cc2)c1C	x	x	n	x	x
CCOC(=O)C(=N/O)/C(C)=N/NC(=O)C(=O)Nc1ccc(Cl)cc1	n	73	x	n	n
COC(=O)NN=Cc1cn(CCOc2ccccc2OC)c2ccccc12	x	x	n	x	x
CN(C)S(=O)(=O)c1ccc(Cl)c(C(=O)Nc2ccccc2[N+](=O)[O-])c1	n	n	n	n	n
COCCN1C(=O)c2cc(C(=O)Nc3cccc(F)c3)ccc2C1Nc1cccc(F)c1 (stereo not drawn)	n	90	n	n	n
COc1ccc(C(C)=N/N=C2/NC(=O)CC(C(=O)O)S2)cc1F (stereo not drawn)	x	x	n	x	x
N#C/C(=N/Nc1ccc(OC(F)(F)F)cc1)C(N)=S	n	74	x	n	n
O=C(Nc1nc(-c2cccc3ccccc23)cs1)c1ccc2c(c1)S(=O)(=O)c1ccccc1C2=O	n	85.4	n	n	n
Cc1c(C=Nn2cnnc2)c2ccccc2n1CCOc1ccccc1	x	x	n	x	x
CCCCCc1cc(O)c2c(C)cc(=O)oc2c1	n	72.3	n	n	n
Clc1ccc(C=NNc2ncnc3nc[nH]c23)cc1	x	x	n	x	x
Cc1ccc(C)c(C=NNC(=S)NC(C)C)c1	x	x	n	x	x
COc1ccc(-c2csc(Nc3ccc(S(=O)(=O)Nc4cc(OC)nc(OC)n4)cc3)n2)cc1	n	88.8	n	n	n
COc1cccc(C(C[N+](=O)[O-])c2c(C)[nH]n(-c3ccccc3)c2=O)c1 (stereo not drawn)	n	x	x	101.2	n
CC(=O)N(C)C1=C(N2CCOCC2)C(=O)c2ccccc2C1=O	n	n	22	n	n
O=C(Cn1cnc2sc(-c3ccccc3)cc2c1=O)NCCc1ccccc1	n	73	x	n	n
Cc1ccccc1C=NNC(=O)c1ccc(-n2cnnn2)cc1	x	x	n	x	x
COc1ccc(C=NNC(=O)c2cccnc2)cc1COc1ccc(NC(C)=O)cc1	x	x	n	x	x
COCc1ccc(C(=O)NCC2(N3CCCCC3)CCCCC2)cc1	n	x	n	n	n
CCOc1cc(/C=N/NC(N)=O)cc(Br)c1OCc1ccccc1	n	x	x	n	n
CC(=NOCC(=O)NN=Cc1ccccc1O)c1cccs1	x	x	n	x	x
Cc1noc(C)c1C(=O)Nc1nc(C23CC4CC(CC(C4)C2)C3)cs1	n	83	n	n	n
CCCCC(C)=NNC(=O)c1cn(-c2ccccc2)nc1-c1ccccc1	x	x	n	x	x
OC(COc1ccc2cc(Br)ccc2c1)CN1CCN(c2ccccn2)CC1 (stereo not drawn)	n	79	n	n	n
COc1cccc(CCC(=O)O)c1OC	n	n	n	18.6	n
SMILES	CHOP UPR activ	CHOP inh	UCH37 inh	CTSL1 counter	XBP1 UPR activ
CCCCOc1nc(N2CCOCC2)nc(C)c1[N+](=O)[O-]	n	n	n	18	n
COc1ccc(CNCCC(c2ccc(F)cc2)c2ccc(OC)cc2)cc1 (stereo not drawn)	n	n	n	n	n
COc1cc(C=NNC(=O)c2ccc(-c3ccccc3)cc2)cc(OC)c1OC(C)=O	x	x	n	x	x
CC1CCN(Cc2c(C(=O)NN=Cc3ccc(C(C)(C)C)cc3)nnn2-c2nonc2N)CC1	x	x	n	x	x
CC(=NNc1ncc(Cl)cc1Cl)c1ccc(OC(F)F)cc1	x	x	n	x	x
N#CC1=C(N)C(C#N)(C#N)[C@H](c2ccoc2)[C@H]2CN(Cc3ccccc3)CC=C12	n	x	n	n	37
CC1=CC(C)(C)n2c(O)c(N=N)c3c(C)ccc1c32	n	n	n	n	n
O=C(O)CCc1ccccc1OC(=O)c1ccccc1	n	n	n	n	n
CCc1c(C(=O)Nc2ccncc2)csc1C	n	71	n	n	n
CCOP(=O)(OCC)C(=NOC(=O)c1ccc(Cl)cc1Cl)C(N)=O	x	x	n	x	x
CC12CCC(CC1=NO)C2(C)C (stereo not drawn)	x	x	n	x	x
CCN(CC)S(=O)(=O)c1ccc(Cl)c(C(=O)Nc2ccc(Cl)cc2[N+](=O)[O-])c1	n	79	n	n	n
COc1cc(S(=O)(=O)N2CCN(Cc3ccccc3)CC2)ccc1Br	n	78	n	n	n

Screening data: PubChem BioAssay, several laboratories
